{
  "source": "ChEMBL document CHEMBL4619796",
  "about": "“Discovery of 3-Quinazolin-4(3H)-on-3-yl-2,N-dimethylpropanamides as Orally Active and Selective PI3Kα Inhibitors” (ACS Med Chem Lett, 2020)",
  "key": {"[1]": {"assay": "Cmax in BALB/c mouse at 10 mg/kg, po by HPLC analysis", "type": "ADME, organism-based", "parameters": "dose 10 mg/kg, route oral", "conditions": "in vivo"}, "[2]": {"assay": "Dose normalized AUC (0 to last) in BALB/c mouse at 10 mg/kg, po by HPLC analysis", "type": "ADME, organism-based", "conditions": "in vivo"}, "BT-474 [3]": {"tested_on": "BT-474", "assay": "Antitumor activity against PI3KCA mutant human BT474 cells xenografted in BALB/c nude mouse assessed as tumor growth inhibition at 30 mg/kg, po administered once daily for 21 days by caliper method relative to control", "type": "functional", "conditions": "BT-474, po, 504 h, read-out: TGI", "method_in_brief": "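BT-474 (PIK3CA mutant human breast ductal carcinoma) subcutaneous xenografts in Balb/c nude mice. Oral dosing once daily for 21 days. Vehicle 0.5% MC + 0.2% Tween 80. Read-out is tumor growth inhibition.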"}, "[4]": {"molecular_target": "Phosphatidylinositol 4,5-bisphosphate 3-kinase catalytic subunit alpha isoform (Homo sapiens, UniProt P42336)", "sequence (P42336 whole entry, looked up, canonical isoform)": "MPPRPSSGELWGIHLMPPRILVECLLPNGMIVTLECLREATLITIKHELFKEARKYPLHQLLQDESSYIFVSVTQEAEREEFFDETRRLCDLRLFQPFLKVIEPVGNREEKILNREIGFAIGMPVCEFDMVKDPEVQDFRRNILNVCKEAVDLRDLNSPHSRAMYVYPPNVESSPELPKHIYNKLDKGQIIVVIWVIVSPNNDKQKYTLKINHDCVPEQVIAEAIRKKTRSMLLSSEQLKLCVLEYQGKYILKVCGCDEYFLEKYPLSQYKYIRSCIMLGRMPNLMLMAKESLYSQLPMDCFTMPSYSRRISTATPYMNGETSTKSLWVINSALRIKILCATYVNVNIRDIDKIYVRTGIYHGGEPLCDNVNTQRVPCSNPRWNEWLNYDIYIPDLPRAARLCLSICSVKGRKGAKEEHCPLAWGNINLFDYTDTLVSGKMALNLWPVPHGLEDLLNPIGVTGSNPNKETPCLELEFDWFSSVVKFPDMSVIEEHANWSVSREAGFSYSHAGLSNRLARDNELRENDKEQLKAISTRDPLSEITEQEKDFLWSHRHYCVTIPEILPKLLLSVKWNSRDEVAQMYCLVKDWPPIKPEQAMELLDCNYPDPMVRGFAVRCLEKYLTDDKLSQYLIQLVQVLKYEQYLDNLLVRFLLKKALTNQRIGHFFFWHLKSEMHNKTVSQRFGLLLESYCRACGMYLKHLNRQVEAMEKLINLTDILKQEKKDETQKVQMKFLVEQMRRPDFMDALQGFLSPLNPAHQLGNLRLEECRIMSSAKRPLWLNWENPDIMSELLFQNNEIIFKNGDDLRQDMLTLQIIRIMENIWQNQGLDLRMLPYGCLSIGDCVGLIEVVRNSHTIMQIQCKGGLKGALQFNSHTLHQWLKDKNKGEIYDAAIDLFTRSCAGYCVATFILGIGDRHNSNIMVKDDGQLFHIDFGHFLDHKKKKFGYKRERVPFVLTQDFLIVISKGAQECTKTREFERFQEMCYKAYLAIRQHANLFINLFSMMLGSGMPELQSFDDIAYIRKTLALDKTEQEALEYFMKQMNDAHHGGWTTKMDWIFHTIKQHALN", "assay": "Inhibition of PI3Kalpha in human BT474 cells expressing P3KCA mutant assessed as reduction in AKT phosphorylation at residue S473 incubated for 2 hrs followed by insulin addition by ELISA", "type": "cell-based", "conditions": "bt-474", "method_in_brief": "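Akt phosphorylation was measured in the PIK3CA mutant human breast ductal carcinoma BT-474 cell line, used as a PI3Kα-sensitive cellular readout. IC50 determined.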"}, "[5]": {"molecular_target": "Phosphatidylinositol 4,5-bisphosphate 3-kinase catalytic subunit gamma isoform (Mus musculus, UniProt Q9JHG7)", "sequence (Q9JHG7 whole entry, canonical isoform)": "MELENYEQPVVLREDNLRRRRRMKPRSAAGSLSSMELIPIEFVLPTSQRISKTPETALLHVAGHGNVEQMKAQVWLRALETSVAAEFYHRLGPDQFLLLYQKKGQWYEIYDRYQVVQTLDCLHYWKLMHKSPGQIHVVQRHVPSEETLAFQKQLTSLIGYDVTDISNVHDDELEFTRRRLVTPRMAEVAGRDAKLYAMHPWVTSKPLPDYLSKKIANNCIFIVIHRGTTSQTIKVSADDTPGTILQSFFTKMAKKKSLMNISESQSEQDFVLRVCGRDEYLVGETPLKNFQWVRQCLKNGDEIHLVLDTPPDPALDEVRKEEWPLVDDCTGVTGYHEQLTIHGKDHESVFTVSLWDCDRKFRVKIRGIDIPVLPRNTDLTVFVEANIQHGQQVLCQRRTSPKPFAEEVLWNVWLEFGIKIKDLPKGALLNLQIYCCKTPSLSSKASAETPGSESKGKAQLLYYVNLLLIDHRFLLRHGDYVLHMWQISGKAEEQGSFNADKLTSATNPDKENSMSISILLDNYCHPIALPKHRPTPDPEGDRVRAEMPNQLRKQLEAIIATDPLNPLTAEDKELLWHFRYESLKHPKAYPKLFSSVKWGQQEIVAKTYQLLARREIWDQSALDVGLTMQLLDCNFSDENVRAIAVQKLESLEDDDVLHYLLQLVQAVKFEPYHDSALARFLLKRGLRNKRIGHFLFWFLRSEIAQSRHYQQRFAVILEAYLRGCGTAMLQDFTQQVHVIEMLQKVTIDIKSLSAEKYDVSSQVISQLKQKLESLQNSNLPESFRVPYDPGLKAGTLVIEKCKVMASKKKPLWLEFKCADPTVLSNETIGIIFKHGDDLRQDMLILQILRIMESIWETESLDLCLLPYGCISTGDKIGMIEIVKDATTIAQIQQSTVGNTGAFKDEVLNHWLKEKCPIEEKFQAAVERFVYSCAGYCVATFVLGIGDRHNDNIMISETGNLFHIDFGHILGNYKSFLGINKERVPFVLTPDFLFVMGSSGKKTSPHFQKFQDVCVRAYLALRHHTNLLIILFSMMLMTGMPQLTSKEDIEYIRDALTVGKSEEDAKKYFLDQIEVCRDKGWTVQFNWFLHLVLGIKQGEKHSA", "assay": "Inhibition of PI3Kgamma in mouse RAW264.7 cells assessed as reduction in AKT phosphorylation at residue S473 treated with mouse C5a component and measured after 3 mins"}, "BT-474 [6]": {"tested_on": "BT-474", "assay": "Antitumor activity against PI3KCA mutant human BT474 cells xenografted in po dosed BALB/c nude mouse assessed as tumor growth inhibition administered once daily and measured after 30 days by caliper method", "type": "functional, organism-based"}, "[7]": {"assay": "Volume of distribution in Sprague-Dawley rat at 1 mg/kg, iv by HPLC analysis", "type": "ADME, organism-based", "conditions": "in vivo"}, "[8]": {"assay": "Metabolic stability in Sprague-Dawley rat liver microsomes assessed as parent compound remaining at 10 uM preincubated for 10 mins in water bath followed by NADPH addition and measured after 60 mins by LC-MS/MS analysis", "type": "ADME, Microsome", "conditions": "read-out: Stability"}, "[9]": {"assay": "Metabolic stability in CD-1 mouse liver microsomes assessed as parent compound remaining at 10 uM preincubated for 10 mins in water bath followed by NADPH addition and measured after 60 mins by LC-MS/MS analysis", "type": "ADME, Microsome", "conditions": "read-out: Stability"}},
  "data": [
    {"smiles": "CNC(=O)[C@H](C)Cn1cnc2ccc(-c3cnc(OC)c(NS(=O)(=O)c4ccc(F)cc4Cl)c3)cc2c1=O", "values": [
      {"measurement": "Cmax", "setting": "[1]", "result": 37, "unit": "µM"},
      {"measurement": "AUClast/dose", "setting": "[2]", "result": 3090, "unit": "nM·h"},
      {"measurement": "inhibition in vivo at 30 mg/kg", "setting": "BT-474 [3]", "result": 73, "unit": "%"},
      {"measurement": "IC50", "setting": "[4]", "result": 12.1, "unit": "nM"},
      {"measurement": "IC50", "setting": "[5]", "result": "> 10000", "unit": "nM"},
      {"measurement": "TGI", "setting": "BT-474 [6]", "result": "Dose-dependent effect"},
      {"measurement": "Vd", "setting": "[7]", "result": 0.321, "unit": "L/kg"},
      {"measurement": "remaining at 1 h, 10 µM", "setting": "[8]", "result": 32, "unit": "%"},
      {"measurement": "remaining at 1 h, 10 µM", "setting": "[9]", "result": 32.7, "unit": "%"}
    ]}
  ]
}
